Screening results from PubChem.
Shown are actives, neighbours in structure and some others; about 2.1% of the full set was active somewhere.
Runt-SMMHC FRET = Runt domain-CBFb-SMMHC interaction inhibition; Cerulean-Runt/Venus-CBFb-SMMHC FRET ratio 530/480, 1 h; inhibition, % at 20 µM; 220,000 tested, 0.74% active;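 active means mean inhibition across duplicate retests at 20 µM reaching about 50%, limit read from the data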;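 further: 0% = DMSO wells and 100% = wells with excess untagged CBFb-SMMHC; inhibitors lower the FRET ratio by blocking Runt binding to CBFb-SMMHC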
RanGTP-Impb inh = disruptors of Ran-importin-beta complex formation – biochemical, FRET, CFP-Ran, YFP-importin-beta, homogeneous, primary screen | cell-free CFP-Ran/YFP-importin-beta FRET ratio | AID 2216 | 300,000 tested, 1.1% active | inhibition, % (test concentration not listed);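 active means more than half of the replicate wells show a fall in the fluorescence ratio signal beyond about 16%, limit read from the data, passing the limit was not always enough; inconclusive means exactly half of the replicate wells pass the set limit; inactive means fewer than half of replicates pass the limit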;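 further: 0% = DMSO wells and 100% = Ran loaded with GDP instead of GTP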
TbHK1 inh = blocks Trypanosoma brucei hexokinase 1 activity. recombinant TbHK1, G6PDH-coupled NADH A340. inhibition, % at 10 µM. 220,000 tested, 0.11% active;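 active means inhibition of 50% or more in the single-dose primary screen; inactive means inhibition below 50%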
Hck Nef HTS = blocks Nef-activated human Hck kinase. P08631. Recombinant Hck-YEEI plus Nef, Z-Lyte FRET kinase assay. inhibition, % at 20 µM. 220,000 tested, 0.68% active. AID 463187;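 active means Hck-Nef kinase inhibition above about 50%, limit read from the data; inactive means inhibition below that limit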;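 further: 0% = DMSO with Hck plus Nef and 100% = Hck alone without Nef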
p97 ATPase inh = inhibitors of human p97 ATPase; P55072; recombinant p97 ATPase, Kinase-Glo ATP luminescence, 3 h; inhibition, % at 8 µM; 220,000 tested, 0.42% active; in the data active means inhibition above about 15%;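 further: 0% = DMSO vehicle and 100% = wells lacking enzyme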
Target sequence (P55072 whole entry, looked up): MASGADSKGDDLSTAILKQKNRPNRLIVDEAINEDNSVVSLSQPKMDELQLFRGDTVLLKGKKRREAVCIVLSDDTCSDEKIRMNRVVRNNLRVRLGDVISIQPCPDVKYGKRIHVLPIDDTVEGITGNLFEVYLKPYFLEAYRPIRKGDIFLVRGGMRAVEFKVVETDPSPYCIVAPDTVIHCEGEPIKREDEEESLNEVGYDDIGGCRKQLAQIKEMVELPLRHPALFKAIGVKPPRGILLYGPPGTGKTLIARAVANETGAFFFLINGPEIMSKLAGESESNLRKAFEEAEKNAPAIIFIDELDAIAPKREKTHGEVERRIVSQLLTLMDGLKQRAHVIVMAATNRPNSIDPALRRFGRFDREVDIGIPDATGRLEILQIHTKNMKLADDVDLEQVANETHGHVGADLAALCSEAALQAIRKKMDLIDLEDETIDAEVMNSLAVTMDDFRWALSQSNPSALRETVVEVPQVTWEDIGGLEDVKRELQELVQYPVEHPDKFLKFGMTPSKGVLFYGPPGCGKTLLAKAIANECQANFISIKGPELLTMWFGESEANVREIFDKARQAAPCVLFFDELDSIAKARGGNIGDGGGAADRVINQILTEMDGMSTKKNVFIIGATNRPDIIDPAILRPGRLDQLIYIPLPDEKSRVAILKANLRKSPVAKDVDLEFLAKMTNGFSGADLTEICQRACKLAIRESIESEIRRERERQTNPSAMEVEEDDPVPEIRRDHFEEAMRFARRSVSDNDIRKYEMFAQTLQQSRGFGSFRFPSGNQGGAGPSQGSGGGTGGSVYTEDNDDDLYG
Runt-CBFb FRET = blocks binding of human RUNX1 Runt domain to CBFb. Cerulean-Runt/Venus-CBFb FRET ratio 530/480, 1 h. AID 1496. inhibition, % at 20 µM. 220,000 tested, 0.46% active;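 active means inhibition over about 50% at 20 µM in the single-dose screen, limit read from the data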;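 further: 0% = DMSO wells and 100% = excess unlabeled CBFb competitor control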
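Measured by: fluorescence energy transfer, 422 nm excitation, 530/480 nm emission; Assay system: Cerulean-Runt domain; Medium: Tris pH 7.5 buffer with BSA; Measure: loss of energy transfer signal; Controls: 5 µM unlabeled CBFb as full-inhibition high control; Incubation: protein complex preformed 1 h, compound exposure 1 h, room temperature, dark.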
An asterisk follows results filed as active; ? = inconclusive; / = not tested or not shown.

SMILES	Runt-SMMHC FRET	RanGTP-Impb inh	TbHK1 inh	Hck Nef HTS	p97 ATPase inh	Runt-CBFb FRET
Cc1ccnc(Sc2ccc([N+](=O)[O-])cc2[N+](=O)[O-])n1	-4	1	-19	2	16*	-1
CCOc1ccccc1/C=C/c1nc2ccccc2[nH]c1=O	/	71*	/	/	/	/
CCCCn1c(N)c(N(CCOC)C(=O)c2ccc(S(=O)(=O)N3CCCCC3)cc2)c(=O)[nH]c1=O	/	2	/	/	/	/
NSc1nc(N)c2nc(-c3ccccc3)c(-c3ccccc3)nc2n1	69*	36*	-3	20	3	43
N#CC1=C(N)N(c2ccccc2C#N)C2=C(C(=O)CCC2)C1c1ccsc1 (stereo unspecified)	18	30*	-7	1	1	15
COc1ccc2[nH]c3c(C)c4ccncc4c(C)c3c2c1	22	45*	-7	-4	14	11
Cc1ccc(NC(=O)C(OC(=O)c2ccccc2Cl)c2ccccc2)cc1Cl (stereo unspecified)	0	-4	5	-1	4	2
Cc1cccc2cc3c(NC(=O)c4ccccn4)nn(C)c3nc12	86	35*	-8	26	3	57*
CCCCSc1nc2c(cnn2-c2ccccc2)c(=O)n1N	0	-1	5	28	-2	0
CCS(=O)(=O)N1Cc2ccccc2CC1C(=O)N1CCN(c2ccccc2)CC1 (stereo unspecified)	-8	-2	3	1	1	-4
COc1ccc(OC)c(Nc2c3c(nc4ccccc24)CCC3)c1	/	3	/	/	/	/
COc1ccc(-n2nc(C(=O)NCC(=O)NCC3CCCO3)c3ccccc3c2=O)c(OC)c1 (stereo unspecified)	2	?	2	-1	-6	-2
CCOC(=O)c1cc(C#N)c(N2CCN(C)CC2)nc1-c1ccccc1	-5	-5	-10	24	0	-2
C/C(C/C(C)=C1/SC(=S)NC1=O)=C1\SC(=S)NC1=O	20	/	-18	75*	13	37
O=C(CP(=O)(c1ccccc1)c1ccccc1)N/N=C/c1cc(Br)cc(Br)c1O	60	21*	2	4	1	31
COc1ccc(CCNC(=O)C2CCN(S(=O)(=O)N3CC(C)CC(C)C3)CC2)cc1OC (stereo unspecified)	3	1	53*	2	-4	-3
COc1cc(C(=O)NCCNc2nc3ccc(C)cc3cc2C#N)cc(OC)c1OC	/	81*	/	/	/	/
COc1cc(C2NC(=O)NC(C)=C2C(C)=O)cc(OC)c1OC (stereo unspecified)	-1	-1	-3	16	6	4
COc1ccc(S(=O)(=O)NCC2CCCN(C(=O)c3ccccc3)C2)cc1 (stereo unspecified)	-6	3	-4	12	7	1
N#C/C(=C(/O)CSc1ccccc1C(=O)O)c1nc2ccccc2s1	1	-3	-16	1	16*	1
COC(=O)C1Sc2[nH]c(=O)sc2C2c3ccccc3OC(=O)C12 (stereo unspecified)	-4	60*	2	-1	5	17
Cc1ccc(S(=O)(=O)N(CC(=O)N2CCOCC2)CC(=O)N2CCOCC2)cc1	4	32*	3	5	6	0
Cc1cc(C2C(C#N)=C(N)Oc3n[nH]c(C)c32)c(C)s1 (stereo unspecified)	-6	3	0	2	4	/
Cc1csc(NC(=O)C2CCN(C(=O)CSc3nnc(C)n3Cc3ccccc3)CC2)n1	-2	3	-13	1	1	-1
Cc1ccc(C)c(NC(=O)Cc2csc(-c3ccccc3)n2)c1	0	?	-3	0	-6	1
SMILES	Runt-SMMHC FRET	RanGTP-Impb inh	TbHK1 inh	Hck Nef HTS	p97 ATPase inh	Runt-CBFb FRET
Cc1ccccc1/C=N/Nc1nc2ccccc2[nH]1	2	-4	-11	18	3	1
COc1ccc(C#Cc2ccc3c(=O)c4ccccc4n(C)c3c2)cc1	/	88*	/	/	/	/
Cc1[nH]n(-c2ccccc2)c(=O)c1C(c1ccc(O)c([N+](=O)[O-])c1)c1c(C)[nH]n(-c2ccccc2)c1=O	/	-3	-9	-1	15*	/
CN1CCN(c2nc3ccccn3c(=O)c2/C=C(\C#N)S(=O)(=O)c2ccccc2)CC1	5	72*	-22	9	6	2
COc1ccccc1-n1cnc2cc(NCc3cccs3)ccc21	2	?	39	-22	-2	21
CCOC(=O)/C(=N\Nc1ccccc1[N+](=O)[O-])c1csc(N)n1	-3	6	2	-20	0	-5
c1ccc(CCNc2ccnc3cc4ccccc4cc23)cc1	93*	152*	5	156*	5	36
CCOC(=O)c1ccc(NC(=O)COc2ccc(CNC3CCCCC3)cc2OC)cc1	4	0	-6	-1	-2	0
C=CCN1C(=O)C(C)(C)N(C(=O)c2cccc([N+](=O)[O-])c2)c2ccccc21	/	-3	/	/	/	/
COc1ccc(C(=O)N2CCN(c3nc4cc(C)ccc4cc3C#N)CC2)c(OC)c1	10	3	-6	3	-3	8
Cc1c(CC(=O)N2CCC(C(N)=O)CC2)c(=O)oc2cc3c(cc12)CCC1(CCCCC1)O3	/	4	/	/	/	/
CC(C)n1cnc2c(N(C)c3cccc(Cl)c3)nc(N(CCO)CCO)nc21	-1	5	-15	23	/	1
COc1ccc(-c2cc(=O)[nH][nH]2)cc1	1	1	1	-1	-3	4
CC1=C(C(=O)Nc2cc(C)ccn2)C(c2ccc(C)cc2)C2=C(CCCC2=O)N1 (stereo unspecified)	51*	-4	-14	36	3	18
N#CC1=C(N)Oc2cc(N)ccc2C1C1CC=CCC1 (stereo unspecified)	41	141*	3	2	0	42
Cc1ccc(-n2c(N)c(S(=O)(=O)c3ccccc3)c3nc4ccccc4nc32)cc1	3	0	2	-6	-2	/
O=C(CN1CCN(c2ccccc2)CC1)Nc1ccccc1C(F)(F)F	-4	1	-2	2	2	80*
Cc1ccccc1Cn1cc(NC(=O)c2cc3nc(-c4ccco4)cc(C(F)(F)F)n3n2)cn1	-86	30*	-18	4	8	-5
O=C(N/N=C/c1coc2ccc(Cl)cc2c1=O)c1ccc(O)cc1	/	2	/	/	/	/
O=C1/C(=C/N(C(=O)c2ccco2)c2ccc(Br)cc2)Sc2ccccc21	67	25*	4	2	-5	20
N#Cc1c(NC(=O)CSc2ncc(-c3ccccc3)n2CC2CCCO2)sc2c1CCCC2 (stereo unspecified)	73*	4	-8	2	-7	27
Cc1ccc(S(=O)(=O)Nc2ccc(-c3nnc(SCC#N)n3C)cc2)cc1	4	1	20	3	-1	-1
Oc1ccc(Nc2nc(-c3ccc(O)cc3)cs2)cc1	2	6	2	1	15*	6
CC(NC(=O)C12CC3CC(CC(C3)C1)C2)c1ccc(F)cc1 (stereo unspecified)	/	2	/	/	/	/
CCCSc1nnc(-c2c[nH]c3ccccc23)n1C	2	-3	9	2	8	2
CCCn1nc(NC(=O)c2cccs2)c2cc3ccccc3nc21	50*	61*	-1	14	4	/
